Compound activity from PubChem.
Rows were chosen to be rich in hits. Some 3.2% of all compounds tested hit in one or more screens of this group.
PRMT1 FP inh: blocks human protein arginine methyltransferase 1; recombinant PRMT1, activity-based probe fluorescence polarization; inhibition, % at 2.79 µM; AID 652257; 370,000 compounds, 1.3% hits; Q99873;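 active = inhibition above about 21% made by adding two undisclosed values, limit read from the data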
DAGLB inh: diacylglycerol lipase beta (human) inhibition | Q8NCG7 | HEK293T DAGLB membrane lysate, EnzChek fluorogenic substrate | inhibition, % at 5.17 µM | 340,000 compounds, 0.059% hits | AID 504411; in the data active = inhibition above about 34%;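 also: 0% = enzyme with vehicle and 100% = wells lacking enzyme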
Target sequence (Q8NCG7 whole entry, looked up): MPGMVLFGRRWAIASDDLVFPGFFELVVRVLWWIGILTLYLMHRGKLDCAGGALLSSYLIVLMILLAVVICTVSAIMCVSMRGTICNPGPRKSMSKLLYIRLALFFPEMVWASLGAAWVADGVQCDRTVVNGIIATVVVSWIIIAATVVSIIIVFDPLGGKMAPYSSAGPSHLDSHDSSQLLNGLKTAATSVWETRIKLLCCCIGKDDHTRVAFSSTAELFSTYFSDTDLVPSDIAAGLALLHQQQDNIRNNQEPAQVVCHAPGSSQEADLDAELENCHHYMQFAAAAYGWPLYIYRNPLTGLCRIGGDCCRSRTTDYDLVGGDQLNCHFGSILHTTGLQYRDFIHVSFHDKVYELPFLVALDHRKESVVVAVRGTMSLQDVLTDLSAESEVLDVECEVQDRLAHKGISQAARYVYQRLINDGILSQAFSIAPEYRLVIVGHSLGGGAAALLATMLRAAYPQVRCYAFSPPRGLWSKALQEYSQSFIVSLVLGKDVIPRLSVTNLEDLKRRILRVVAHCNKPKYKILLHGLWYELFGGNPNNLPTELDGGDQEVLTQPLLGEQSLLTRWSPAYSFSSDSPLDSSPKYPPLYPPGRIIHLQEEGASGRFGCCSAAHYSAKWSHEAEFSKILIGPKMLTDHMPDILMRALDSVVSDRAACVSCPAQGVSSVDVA
LEDGF integ inh: blocks HIV-1 LEDGF/p75-dependent DNA integration; TR-FRET IN-LEDGF/p75 DNA integration, Eu/Cy5; inhibition, % at 3.7 µM; 370,000 compounds, 0.64% hits;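 active = inhibition above the screen-wide mean plus 3 SD, cut at about 13% in these data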;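 also: signal is the Cy5 over europium emission ratio at 671 and 618 nm; 0% = plate median of compound wells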
mABHD4 FP: ABHD4 (mouse) inhibition, primary FP screen. Q8VD66. purified mABHD4, FP-Rh probe fluorescence polarization. inhibition, % at 8.92 µM. 370,000 compounds, 0.54% hits. AID 720543;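 active = inhibition exceeding the mean over every tested compound plus 3 SD, cut at about 30% in these data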;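 also: 0% = plate median of compound wells and 100% = S159A mutant with DMSO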
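Test system: mouse ABHD4 enzyme, wild type. Reagent: FP-Rh fluorescent activity-based probe, added after compound pre-incubation. Timing: pre-incubation 45 min, probe exposure 60 min, at 25 °C. Technique: FP readout, ex 525 nm / em 598 nm. Benchmarks: high control S159A mutant with DMSO, low control median of compound wells.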
HTRA1 inh: blocks human HTRA1 serine peptidase; inhibition, % at 5.96 µM; recombinant HTRA1, FP-rhodamine activity-based probe, fluorescence polarization; AID 504803; 340,000 compounds, 0.5% hits; in the data active = inhibition above about 36%;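 also: 0% = enzyme with DMSO and 100% = wells lacking enzyme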
rCAG RNA binder: molecules binding r(CAG) RNA repeats. r(CAG) RNA repeat, TO-PRO-1 dye displacement fluorescence. inhibition, % at 3 µM. 370,000 compounds, 1.3% hits. AID 651821;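 active = inhibition above the plate cutoff, the mean of all test compounds on that plate plus 3 SD, cut at about 35% in these data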;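 also: 0% = DMSO alone and 100% = 100 µM mitoxantrone as full dye displacement; higher means more dye released from RNA so lower well fluorescence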
HTRA1 conf: HTRA1 (human) inhibition, confirmation. 1,600 compounds, 66% hits. inhibition, % at 5.96 µM. shares compounds with HTRA1 inh. AID 540248. recombinant HTRA1, FP-rhodamine activity-based probe, fluorescence polarization;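 active = mean inhibition over three repeats above a set limit taken from the earlier primary screen, cut at about 37% in these data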;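 also: 0% = HTRA1 with DMSO and 100% = wells lacking HTRA1; inhibitors block probe binding so polarization drops and inhibition rises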
rCAG bind conf: r(CAG) RNA repeat binding, confirmation; inhibition, % at 3 µM; TO-PRO-1 dye displacement fluorescence; shares compounds with rCAG RNA binder; AID 652065; 4,300 compounds, 70% hits;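 active = inhibition above a per-plate cutoff, the mean inhibition of sample wells plus 3 SD, cut at about 35% in these data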;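 also: loss of TO-PRO-1 fluorescence as compound displaces dye from 1x1 AA loop RNA; 0% = DMSO only wells and 100% = 100 µM mitoxantrone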
dCAG dye counter: DNA CAG dye complex inhibition counter-screen; shares compounds with rCAG RNA binder; d(CAG) DNA oligo TO-PRO-1 dye displacement, fluorescence; inhibition, % at 3 µM; 4,300 compounds, 94% hits;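 active = inhibition above its plate's cutoff, the mean test-well inhibition plus 3 SD, cut at about 4.8% in these data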;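 also: 0% = DNA dye mix with DMSO and 100% = 100 µM mitoxantrone; hits displace the dye from DNA and so lower well fluorescence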
PRMT1 confirm: PRMT1 (human) inhibition, FP confirmation; shares compounds with PRMT1 FP inh; recombinant His-PRMT1, activity-based probe fluorescence polarization; 3,300 compounds, 42% hits; inhibition, % at 2.79 µM; AID 687036;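 active = mean inhibition across replicates above the hit cutoff derived for the earlier primary screen, cut at about 22% in these data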
ABHD4 confirm: confirmation of mouse ABHD4 inhibitors; shares compounds with mABHD4 FP; purified mABHD4, FP-Rh probe fluorescence polarization; inhibition, % at 8.92 µM; 1,800 compounds, 55% hits; AID 720658;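 active = mean inhibition across replicates above the hit cutoff set in the primary screen, cut at about 30% in these data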;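 also: 0% = wild-type ABHD4 with DMSO and 100% = catalytically dead S159A mutant with DMSO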
Numbers without * were called inactive; i = inactive; nt = no result shown; + = active, no number.

SMILES | PRMT1 FP inh | DAGLB inh | LEDGF integ inh | mABHD4 FP | HTRA1 inh | rCAG RNA binder | HTRA1 conf | ABHD4 confirm | others
CCOc1cccc(CNc2ccc(O)cc2)c1OCc1ccc(Cl)cc1 | 4 | 3 | 4 | 41* | 49* | 18 | 19 | 36*
COc1cccc(N=Nc2ccc(O)c3ncccc23)c1 | -11 | 26 | 7 | 43* | 76* | 18 | 67* | 48*
CCCNC(=O)C(Cc1ccccc1)NC(=O)c1cccc([N+](=O)[O-])c1 (stereo unspecified) | 0 | -2 | -2 | 5 | -2 | -4 | nt | nt
CCOC(=O)Nc1ccc(NCc2ccc(F)cc2)nc1N | 64* | -7 | 8 | -13 | 60* | 12 | 4 | nt | PRMT1 confirm=14
COc1ccc(CNc2cccc3[nH]c(C(F)(F)F)nc23)cc1OC | 1 | 2 | 0 | -2 | 40* | 44* | 12 | nt | rCAG bind conf=13;dCAG dye counter=9.4*
CC(=O)N1CCC(=NNC(=O)c2cc3ccccc3cc2O)CC1 | 0 | 1 | 0 | 34* | 51* | 34 | 24 | 21
CCC(=O)NNc1nc2c(C)cc(C)cc2s1 | -2 | 2 | 4 | -4 | -2 | 0 | nt | nt
CCOc1ccc(S(=O)(=O)Nc2ccc(C(=O)NNC(=O)c3ccncc3)cc2)cc1 | -3 | 1 | -2 | -1 | 4 | 3 | nt | nt
COc1cc(OC)c(C2Nc3cccc4cccc(c34)N2)c(OC)c1 | 21 | 6 | 4 | 50* | 52* | 17 | 19 | 36*
CCCCCCCCCCCCCCCC[n+]1ccccc1 | -4 | 6 | 3 | 54* | 70* | 7 | 77* | 50*
CCCCCCCCCCCCCCCC[n+]1cccc2ccccc21 | -1 | 8 | 4 | 37* | 64* | 8 | 71* | 54*
Oc1ccc(-c2csc(-c3ccccc3)n2)cc1O | 11 | 6 | 0 | 31* | 59* | 24 | 48* | 31*
Cc1cc(C(=O)COc2cccc3cccnc23)c(C)n1C | 20 | -21 | 11 | 74* | 80* | -6 | 16 | 12
O=C(N/N=C/c1cc(Cl)c(O)c(Cl)c1)c1cc2c(ccc3ccccc32)o1 | 4 | 2 | 1 | 29 | 46* | 86* | 50* | nt | rCAG bind conf=78*;dCAG dye counter=40*
CCC(C)/C(C)=N/NC(=O)CNS(=O)(=O)c1ccc([N+](=O)[O-])cc1 (stereo unspecified) | 1 | 1 | -2 | 8 | -5 | 5 | nt | nt
COC(=O)[C@]1(C)N[C@H](CN(C)S(=O)(=O)c2ccc(F)cc2)[C@@H]2C(=O)N(Cc3ccccc3)C(=O)[C@@H]21 | 0 | -1 | 1 | 5 | 4 | 3 | nt | nt
O=C1CC(N(O)c2ccccc2)C(=O)N1c1ccc(Cl)c(Cl)c1 (stereo unspecified) | 12 | 4 | -1 | 46* | 60* | 21 | 0 | 89*
COc1ccc(C/C(C)=N/NC(=S)Nc2ccc(C(C)C)cc2)cc1 | 2 | -4 | 0 | 3 | 3 | 1 | nt | nt
O=C1c2ccccc2C(=O)c2c1ccc(O)c2O | nt | 29 | -9 | 74* | 76* | 10 | 93* | 88*
CCc1cc2c(=O)n(Cc3ccco3)c(SCC(=O)NCC3CCCO3)nc2s1 (stereo unspecified) | 3 | -2 | -1 | 0 | 1 | -5 | nt | nt
Cc1ccc(C(=O)CNc2cccc([N+](=O)[O-])c2)cc1 | 0 | 0 | -1 | 2 | -9 | 1 | nt | nt
COc1cccc2c1C(=O)c1c(O)c3c(c(O)c1C2=O)C[C@](O)(C(C)=O)C[C@H]3O[C@@H]1C[C@@H](N)[C@@H](O)[C@@H](C)O1 | + | -10 | 2 | 68* | 68* | 0 | 72* | 61* | PRMT1 confirm=149*
COc1ccc(S(=O)(=O)NCc2ccc3c(c2)cc(C)n3C)cc1 | -2 | 12 | 8 | 47* | 40* | 19 | 0 | 15
COc1cc([N+](=O)[O-])ccc1-c1ccc(/C=N/NC(N)=O)o1 | -1 | -1 | -2 | 5 | 3 | 5 | nt | nt
COc1cc2c(cc1O)CC[n+]1cc3c(OC)c(OC)ccc3cc1-2 | 2 | 0 | 1 | -1 | 6 | 5 | nt | nt
SMILES | PRMT1 FP inh | DAGLB inh | LEDGF integ inh | mABHD4 FP | HTRA1 inh | rCAG RNA binder | HTRA1 conf | ABHD4 confirm | others
CC(=O)Nc1ccc(OCc2ccccc2)cc1[N+](=O)[O-] | -5 | 1 | -1 | -4 | 4 | 4 | nt | nt
Cc1cccc2sc(NNC(=O)c3cc(=O)c4ccccc4o3)nc12 | 14 | 13 | 9 | 30* | 38* | 54* | 64* | 44* | rCAG bind conf=78*;dCAG dye counter=35*
O=C1NC[C@@H](Cc2cccc3ccccc23)N(CC2(c3ccccc3)CC2)C1=O | -2 | -29 | 2 | 8 | -15 | -2 | nt | nt
COc1cccc(NS(=O)(=O)c2ccc3c(c2)C2C=CCC2C(c2ccc(C(=O)O)cc2)N3)c1 (stereo unspecified) | 42* | 12 | 44* | 28 | 49* | 96* | 15 | nt | rCAG bind conf=90*;dCAG dye counter=62*;PRMT1 confirm=30*
CC(C)[N+](C)(CCOC(=O)C1c2ccccc2Oc2ccccc21)C(C)C | 1 | 1 | 3 | 0 | -6 | 4 | nt | nt
O=c1c2cn[nH]c2[nH]c(=S)n1-c1cccc(Cl)c1 | 7 | 2 | 4 | 6 | 1 | 0 | nt | nt
Cc1ccc(-c2ccccc2NC(=O)CS(=O)CC(=O)Nc2ccc(C)c(Cl)c2)o1 (stereo unspecified) | 52* | -2 | -2 | 36* | 39* | -1 | 22 | 16
CC1CCC/C(=C\Nc2ccc(O)cc2)C1=O (stereo unspecified) | 15 | 6 | 3 | 44* | 39* | 6 | 9 | 22
O=C(NNC(=O)c1ccc(Cl)c(Cl)c1)c1ccncc1 | 1 | nt | -4 | 3 | nt | 1 | nt | nt
COc1ccc(CNC(=O)CSc2nnc(-c3cccnc3)n2N)cc1 | 2 | 1 | 1 | -2 | 6 | 9 | nt | nt
Brc1cccc(CN2CCN(c3ncc(Cc4ccccc4)cn3)CC2)n1 | -1 | nt | 2 | -4 | nt | 0 | nt | nt
Oc1ccc(NCc2ccccc2OCc2ccccc2F)cc1 | 12 | 2 | 5 | 49* | 63* | 2 | 21 | 50*
CN(C(=S)Nc1ccc(Oc2ccccc2)cc1)c1ccc(O)cc1 | 11 | 5 | 2 | 35* | 45* | 11 | -13 | 6
CC(=O)Nc1ccc(Nc2nc3ccccc3nc2NS(=O)(=O)c2ccccc2)cc1 | 3 | -5 | 3 | 5 | 3 | 34 | nt | nt
